# From ChEMBL document CHEMBL5634116, “Strategies for developing retinoic acid receptor alpha-selective antagonists as novel agents for male contraception” (Eur J Med Chem, 2023)
# The source made the active and inactive calls. No cut-off for these calls is given here.
# Legend:
# [1] = biological target: T1, Retinoic acid receptor gamma (Homo sapiens, UniProt P13631); experiment: Antagonist activity at recombinant human RAR-gamma expressed in mammalian cells in presence of ATRA by luciferase reporter gene based transactivation assay; format: cell-based
# T1 sequence (P13631 whole entry): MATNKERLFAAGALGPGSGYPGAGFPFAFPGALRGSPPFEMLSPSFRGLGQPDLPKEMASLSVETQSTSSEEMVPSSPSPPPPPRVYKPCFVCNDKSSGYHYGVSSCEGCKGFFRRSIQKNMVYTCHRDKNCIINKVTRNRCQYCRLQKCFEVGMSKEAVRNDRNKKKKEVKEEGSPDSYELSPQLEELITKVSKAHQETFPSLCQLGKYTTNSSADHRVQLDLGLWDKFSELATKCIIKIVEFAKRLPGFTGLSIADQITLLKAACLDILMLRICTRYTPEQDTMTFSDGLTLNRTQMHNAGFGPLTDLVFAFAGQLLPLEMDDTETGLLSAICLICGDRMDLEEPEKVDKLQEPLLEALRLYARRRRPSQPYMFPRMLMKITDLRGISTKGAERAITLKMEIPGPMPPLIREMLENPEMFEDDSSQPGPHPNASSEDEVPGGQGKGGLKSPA
# How it was run: (§1)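 Compounds 8-point dose response in triplicate, DMSO final 0.4%; overnight at 37 °C, 5% CO2; luminescence after 30 min detection reagent. IC50 by four-parameter logistic fit; agonist-free wells set background.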
# [2] = Solubility of compound in PBS at pH 7.4; format: physicochemical; conditions: buffer
# How it was run: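 Solubility measured in PBS, pH 7.4.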
# Mus musculus [3] = experiment: Effect on spermatogenesis in CD-1 mouse assessed as sperm count at 10 mg/kg/day, po for 2 weeks measured on day 1 post-cessation of drug treatment by hemocytometry (reference value: 41.80 +/- 7.92 x 10^6No_unit); format: functional; conditions: time 15 day
# Mus musculus [4] = experiment: Effect on spermatogenesis in CD-1 mouse assessed as testicular weight at 5 mg/kg/day, po for 7 days measured on day 1 post-cessation of drug treatment (reference value: 0.12 +/- 0.01 g); format: functional; conditions: time 8 day
# Mus musculus [5] = experiment: Effect on spermatogenesis in CD-1 mouse assessed as spermatids in abnormal stage IX tubules at 5 mg/kg/day, po for 7 days measured after 4 weeks post-cessation of drug treatment by hematoxylin counter-staining based analysis; format: functional, organism-based; conditions: time 5.0 weeks
# [6] = Partition coefficient, logD of compound in 1-octanol/PBS at pH 7.4; format: physicochemical; conditions: octanol/water
# How it was run: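 Distribution between 1-octanol and PBS at pH 7.4; log D reported.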
# [7] = biological target: T1, Retinoic acid receptor gamma; experiment: Agonist activity at recombinant human RAR-gamma expressed in mammalian cells by luciferase reporter gene based transactivation assay; format: cell-based
# How it was run: (§2)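 Human RAR-subtype luciferase reporter cells (RARE-driven). Compounds in DMSO (final 0.4%) tested as 8-point dose response in triplicate. Incubated overnight at 37 °C in 5% CO2, then detection reagent 30 min at r.t. and luminescence measured. EC50 by four-parameter logistic fit, mean ± SEM from geometric mean of log EC50 across independent experiments.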
# Mus musculus [8] = experiment: Effect on spermatogenesis in CD-1 mouse assessed as reduction in sperm count administered as Carbitol formulation at 10 mg/kg/day, po for 28 days consecutively measured on day 1 post-cessation of drug treatment by hemocytometry relative to control; format: functional; design: scale not given: the % may be the effect or the level left; conditions: time 29 day
# Mus musculus [9] = experiment: Effect on fertility in CD-1 mouse assessed as size of embryonic litters formed post-cessation of drug treatment at 5 mg/kg/day, po for 7 days followed by drug cessation and initiation of mating for 2 weeks; format: functional; conditions: time 3 weeks
# Mus musculus [10] = experiment: Effect on spermatogenesis in CD-1 mouse assessed as abnormality in spermatid translocation at 5 mg/kg/day, po for 7 days measured after 4 weeks post-cessation of drug treatment by hematoxylin counter-staining based analysis; format: functional, organism-based; conditions: time 5.0 weeks
# [11] = biological target: T2, Retinoic acid receptor beta (Homo sapiens, UniProt P10826); experiment: Agonist activity at recombinant human RAR-beta expressed in mammalian cells by luciferase reporter gene based transactivation assay; format: cell-based; how it was run: as §2
# T2 sequence (P10826 whole entry): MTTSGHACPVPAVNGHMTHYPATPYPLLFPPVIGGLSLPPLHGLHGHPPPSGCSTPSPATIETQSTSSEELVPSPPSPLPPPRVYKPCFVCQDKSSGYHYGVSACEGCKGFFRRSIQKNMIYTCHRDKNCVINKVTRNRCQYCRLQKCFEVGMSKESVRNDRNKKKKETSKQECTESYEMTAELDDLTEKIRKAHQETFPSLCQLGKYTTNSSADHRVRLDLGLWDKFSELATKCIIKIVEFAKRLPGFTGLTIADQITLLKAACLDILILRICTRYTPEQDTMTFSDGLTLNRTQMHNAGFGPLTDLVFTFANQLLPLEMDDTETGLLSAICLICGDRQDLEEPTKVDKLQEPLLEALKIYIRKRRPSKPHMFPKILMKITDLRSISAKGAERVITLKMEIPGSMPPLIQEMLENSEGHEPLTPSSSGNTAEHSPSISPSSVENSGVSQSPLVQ
# Mus musculus [12] = experiment: Effect on spermatogenesis in CD-1 mouse assessed as abnormality in spermatid release at 5 mg/kg/day, po for 7 days measured after 4 weeks post-cessation of drug treatment by hematoxylin counter-staining based analysis; format: functional, organism-based; conditions: time 5.0 weeks
# [13] = Metabolic stability in CD-1 mouse liver microsomes assessed as compound remaining in presence of NADPH measured for 60 mins at 10^-6 M; format: ADME, Microsome; conditions: dose 1 10^-6M, read-out: Stability
# [14] = biological target: T3, Retinoic acid receptor alpha (Homo sapiens, UniProt P10276); experiment: Antagonist activity at recombinant human RAR-alpha expressed in mammalian cells in presence of 9-cis-RA by luciferase reporter gene based transactivation assay; format: cell-based; how it was run: as §1
# T3 sequence (P10276 whole entry): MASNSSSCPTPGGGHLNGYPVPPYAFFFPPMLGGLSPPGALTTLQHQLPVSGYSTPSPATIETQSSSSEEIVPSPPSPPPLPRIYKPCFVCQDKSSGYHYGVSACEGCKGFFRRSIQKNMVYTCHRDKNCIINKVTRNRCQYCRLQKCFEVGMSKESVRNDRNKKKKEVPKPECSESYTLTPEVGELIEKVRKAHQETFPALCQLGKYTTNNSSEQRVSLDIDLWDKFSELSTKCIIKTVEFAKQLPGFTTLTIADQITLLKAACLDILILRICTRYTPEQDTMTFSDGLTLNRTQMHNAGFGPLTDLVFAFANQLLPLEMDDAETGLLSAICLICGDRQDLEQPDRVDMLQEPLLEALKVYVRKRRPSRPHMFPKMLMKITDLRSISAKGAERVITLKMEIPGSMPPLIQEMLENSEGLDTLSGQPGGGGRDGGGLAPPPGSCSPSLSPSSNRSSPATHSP
# Mus musculus [15] = experiment: Effect on spermatogenesis in CD-1 mouse assessed as abnormal stage IX tubules at 10 mg/kg/day, po for 2 weeks measured measured after 4 weeks post-cessation of drug treatment by hematoxylin counter-staining based analysis; format: functional, organism-based; conditions: time 6.0 weeks
# How it was run: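 CD1 males given 10 mg/kg/day orally for 2 weeks dissolved in 20% aqueous Kollisolv (n = 10 per time point); vehicle-only controls n = 5. Testes collected one day or 4 weeks after cessation, fixed in 4% paraformaldehyde or Bouin's, paraffin-embedded, PAS-stained with hematoxylin counterstain and tubules staged by bright-field microscopy.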
compound,measurement,setting,value
Cc1ccc(C2=CC(C)(C)Oc3ccc(C(=O)Nc4ccc(C(=O)O)cc4)cc32)cc1,IC50,[1],310 nM
same,solubility,[2],4.2 µM
same,Activity,Mus musculus [3],37.2 10^6No_unit
same,Activity,Mus musculus [4],0.11 g
same,Activity,Mus musculus [5],inactive
same,logD,[6],3.35
same,EC50,[7],520 nM
same,Activity,Mus musculus [8],~73%
same,Activity,Mus musculus [9],12.15
same,Activity,Mus musculus [10],inactive
same,EC50,[11],75 nM
same,Activity,Mus musculus [12],inactive
same,"remaining at 1 h, 1 µM",[13],100%
same,IC50,[14],4.6 nM
same,Activity,Mus musculus [15],inactive
